Test results reported in ChEMBL document CHEMBL3272281, “Synthesis and structure-activity relationship studies of cytotoxic epoxide derivatives of 7-oxabicyclo[2.2.1]heptane” (J Med Chem, 1977).
Converted amounts (≈) assume the structure as drawn. The source made the active and inactive calls.

Assays:
[1] = test system: L1210; assay: Antitumor activity against mouse L1210 cells allografted in BDF1 mouse; type: functional
[2] = Cytotoxicity against human 9KB cells; type: functional; conditions: read-out: ED50 (the source's name)
Method in brief: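 9KB cell culture assay run under the National Cancer Institute programme with compounds supplied in DMF solution. Values are ED50 in μg/ml, and ≤4 μg/ml is taken as the significance criterion.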

[3] = test system: Mus musculus; assay: Toxicity in BDF1 mouse allografted with mouse L1210 cells at 400 mg/kg; type: organism-based; set-up: dose 400 mg/kg; conditions: in vivo
Method in brief: (§1)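 Toxicity was recorded as lethality to BDF1 mice during the in vivo L1210 lymphoid leukemia screen. Compounds were given at 12.5, 50, 200 or 400 mg/kg.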

[4] = test system: Mus musculus; assay: Toxicity in BDF1 mouse allografted with mouse L1210 cells at 200 mg/kg; type: organism-based; set-up: dose 200 mg/kg; conditions: in vivo; method in brief: as §1
[5] = test system: Mus musculus; assay: Toxicity in BDF1 mouse allografted with mouse L1210 cells at 50 mg/kg; type: organism-based; set-up: dose 50 mg/kg; conditions: in vivo; method in brief: as §1
[6] = test system: Mus musculus; assay: Toxicity in BDF1 mouse allografted with mouse L1210 cells at 12.5 mg/kg; type: organism-based; set-up: dose 12.5 mg/kg; conditions: in vivo; method in brief: as §1

**Q.** Which Activity [1] does the source give for COC(=O)C1=C(C(=O)OC)C2CCC1O2 here?
**A.** Its Activity is “inactive”.

**Q.** And the EC50 [2]?
**A.** Its EC50 is 22 µg/mL (≈ 104 µM).

**Q.** What about the Activity [3] of the same compound?
**A.** The Activity was “Non-toxic”.

**Q.** What about the Activity [4] of the same compound?
**A.** The Activity was “Non-toxic”.

**Q.** What does the source list for C1OCC2OC12 (stereo not given)?
**A.** Activity [1]: inactive; EC50 [2]: 100 µg/mL (≈ 1160 µM); Activity [3]: Non-toxic; Activity [4]: Non-toxic

**Q.** For COC(=O)[C@@H]1[C@H]2C[C@@H]([C@@H]3O[C@H]23)[C@@H]1C(=O)OC, which Activity [1] is on record?
**A.** Its Activity is “inactive”.

**Q.** What about the EC50 [2] of the same compound?
**A.** Its EC50 is 100 µg/mL (≈ 442 µM).

**Q.** And the Activity [3]?
**A.** The Activity was “Non-toxic”.

**Q.** What about the Activity [4] of the same compound?
**A.** Its Activity is “Non-toxic”.

**Q.** Which Activity [1] does the source give for COC(=O)C1=C(C(=O)OC)C2C=CC1C2 here?
**A.** The Activity was “inactive”.

**Q.** What about the EC50 [2] of the same compound?
**A.** The EC50 was 100 µg/mL (≈ 480 µM).

**Q.** What about the Activity [3] of the same compound?
**A.** Its Activity is “Non-toxic”.

**Q.** And the Activity [4]?
**A.** The Activity was “Non-toxic”.

**Q.** With COC(=O)C1=C(C(=O)OC)[C@H]2C[C@H]1[C@@H]1O[C@@H]12 as the compound, how does the Activity [1] read?
**A.** The Activity was “inactive”.

**Q.** What about the EC50 [2] of the same compound?
**A.** The EC50 was 22 µg/mL (≈ 98.1 µM).

**Q.** What about the Activity [3] of the same compound?
**A.** The Activity was “Toxic”.

**Q.** What about the Activity [4] of the same compound?
**A.** Its Activity is “Non-toxic”.

**Q.** For COC(=O)C1=C(C(=O)OC)C2(C)C=CC1O2 (stereo not given), which Activity [1] is on record?
**A.** The Activity was “inactive”.

**Q.** What about the EC50 [2] of the same compound?
**A.** The EC50 was 3 µg/mL (≈ 13.4 µM).

**Q.** What about the Activity [3] of the same compound?
**A.** The Activity was “Toxic”.

**Q.** What about the Activity [4] of the same compound?
**A.** The Activity was “Toxic”.

**Q.** What about the Activity [5] of the same compound?
**A.** The Activity was “Toxic”.

**Q.** What about the Activity [6] of the same compound?
**A.** Its Activity is “Non-toxic”.

**Q.** For COC(=O)C1CC2OC2C(C)C1C(=O)OC (stereo not given), which Activity [1] is on record?
**A.** Its Activity is “inactive”.

**Q.** And the EC50 [2]?
**A.** Its EC50 is 100 µg/mL (≈ 438 µM).

**Q.** And the Activity [3]?
**A.** The Activity was “Non-toxic”.

**Q.** And the Activity [4]?
**A.** Its Activity is “Non-toxic”.

**Q.** What does the source list for COC(=O)C1=C(C(=O)OC)[C@H]2O[C@H]1[C@@H]1O[C@@H]12?
**A.** Activity [1]: inactive; EC50 [2]: 1.5 µg/mL (≈ 6.63 µM); Activity [3]: Toxic; Activity [4]: Toxic; Activity [5]: Toxic; Activity [6]: Non-toxic

**Q.** Which results are given for C1=CCC2OC2C1 (stereo not given)?
**A.** Activity [1]: inactive; EC50 [2]: 130 µg/mL (≈ 1350 µM); Activity [3]: Toxic; Activity [4]: Non-toxic

**Q.** Which Activity [1] does the source give for COC(=O)C1CC=CC(C)C1C(=O)OC (stereo not given) here?
**A.** The Activity was “inactive”.

**Q.** And the EC50 [2]?
**A.** The EC50 was 48 µg/mL (≈ 226 µM).

**Q.** What about the Activity [3] of the same compound?
**A.** The Activity was “Non-toxic”.

**Q.** What about the Activity [4] of the same compound?
**A.** The Activity was “Non-toxic”.

**Q.** What does the source list for C1CC2CC1C1OC21 (stereo not given)?
**A.** Activity [1]: inactive; EC50 [2]: 100 µg/mL (≈ 908 µM); Activity [3]: Non-toxic; Activity [4]: Non-toxic

**Q.** With COC(=O)[C@@H]1[C@H](C(=O)OC)[C@@H]2C=C[C@@H]1O2 as the compound, how does the Activity [1] read?
**A.** Its Activity is “inactive”.

**Q.** And the EC50 [2]?
**A.** The EC50 was 100 µg/mL (≈ 471 µM).

**Q.** What about the Activity [3] of the same compound?
**A.** Its Activity is “Non-toxic”.

**Q.** What about the Activity [4] of the same compound?
**A.** The Activity was “Non-toxic”.

**Q.** Which Activity [1] does the source give for COC(=O)[C@@H]1[C@H](C(=O)OC)[C@@H]2C=C[C@@H]1C2 here?
**A.** The Activity was “inactive”.

**Q.** And the EC50 [2]?
**A.** Its EC50 is 100 µg/mL (≈ 476 µM).

**Q.** And the Activity [3]?
**A.** Its Activity is “Non-toxic”.

**Q.** And the Activity [4]?
**A.** Its Activity is “Non-toxic”.

**Q.** For COC(=O)C1=C(C(=O)OC)C2CCC1C2, which Activity [1] is on record?
**A.** The Activity was “inactive”.

**Q.** And the EC50 [2]?
**A.** The EC50 was 100 µg/mL (≈ 476 µM).

**Q.** And the Activity [3]?
**A.** The Activity was “Non-toxic”.

**Q.** And the Activity [4]?
**A.** Its Activity is “Non-toxic”.

**Q.** For COC(=O)C1=C(C(=O)OC)[C@@]2(C)O[C@H]1[C@@H]1O[C@@H]12, which Activity [1] is on record?
**A.** Its Activity is “inactive”.

**Q.** And the EC50 [2]?
**A.** The EC50 was 3 µg/mL (≈ 12.5 µM).

**Q.** What about the Activity [3] of the same compound?
**A.** Its Activity is “Toxic”.

**Q.** And the Activity [4]?
**A.** The Activity was “Toxic”.

**Q.** And the Activity [5]?
**A.** The Activity was “Toxic”.

**Q.** And the Activity [6]?
**A.** The Activity was “Non-toxic”.

**Q.** For COC(=O)[C@@H]1[C@H]2O[C@@H]([C@H]3O[C@H]32)[C@@H]1C(=O)OC, which Activity [1] is on record?
**A.** The Activity was “inactive”.

**Q.** And the EC50 [2]?
**A.** The EC50 was 100 µg/mL (≈ 438 µM).

**Q.** What about the Activity [3] of the same compound?
**A.** Its Activity is “Non-toxic”.

**Q.** And the Activity [4]?
**A.** The Activity was “Non-toxic”.
